In brackets after ≈: the same amount, converted by molar mass.
What was measured:
Cytochrome P450 2C9 = Cytochrome P450 2C9 (Homo sapiens, UniProt P11712); experiment: Inhibition of CYP2C9; type: ADME
In short: (§1)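 Inhibition tested separately against P450 isoforms 2C9, 2D6 and 3A4, with test concentrations up to 30 μM.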

Cytochrome P450 2D6 = Cytochrome P450 2D6 (Homo sapiens, UniProt P10635); experiment: Inhibition of CYP2D6; type: ADME; in short: as §1
Cytochrome P450 3A4 [1] = molecular target: T1, Cytochrome P450 3A4 (Homo sapiens, UniProt P08684); experiment: Inhibition of CYP3A4; type: ADME; in short: as §1
T1 sequence (P08684 whole entry): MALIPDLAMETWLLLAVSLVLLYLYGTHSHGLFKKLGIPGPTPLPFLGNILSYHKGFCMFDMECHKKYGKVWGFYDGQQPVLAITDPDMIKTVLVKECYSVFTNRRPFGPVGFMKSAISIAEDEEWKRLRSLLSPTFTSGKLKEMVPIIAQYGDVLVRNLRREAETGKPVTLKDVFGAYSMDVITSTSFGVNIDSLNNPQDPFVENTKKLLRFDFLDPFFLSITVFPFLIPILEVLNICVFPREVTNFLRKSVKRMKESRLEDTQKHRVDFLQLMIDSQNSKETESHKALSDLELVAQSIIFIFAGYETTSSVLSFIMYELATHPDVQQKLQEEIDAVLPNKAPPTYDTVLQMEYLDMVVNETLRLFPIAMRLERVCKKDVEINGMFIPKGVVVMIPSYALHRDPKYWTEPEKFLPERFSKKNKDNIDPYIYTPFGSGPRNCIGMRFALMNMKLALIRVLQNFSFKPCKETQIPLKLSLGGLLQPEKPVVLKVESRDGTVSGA

Cytochrome P450 3A4 [2] = molecular target: T1, Cytochrome P450 3A4; experiment: Inhibition of CYP3A4 upto 30 uM; type: ADME; in short: as §1
[3] = molecular target: C-C chemokine receptor type 5 (Homo sapiens, UniProt P51681); experiment: Antagonist activity at human CCR5 expressed in CHO cells assessed as inhibition of MIP-1alpha-induced calcium mobilization Ca assay; type: functional, cell-based
Sequence of C-C chemokine receptor type 5 (P51681 whole entry): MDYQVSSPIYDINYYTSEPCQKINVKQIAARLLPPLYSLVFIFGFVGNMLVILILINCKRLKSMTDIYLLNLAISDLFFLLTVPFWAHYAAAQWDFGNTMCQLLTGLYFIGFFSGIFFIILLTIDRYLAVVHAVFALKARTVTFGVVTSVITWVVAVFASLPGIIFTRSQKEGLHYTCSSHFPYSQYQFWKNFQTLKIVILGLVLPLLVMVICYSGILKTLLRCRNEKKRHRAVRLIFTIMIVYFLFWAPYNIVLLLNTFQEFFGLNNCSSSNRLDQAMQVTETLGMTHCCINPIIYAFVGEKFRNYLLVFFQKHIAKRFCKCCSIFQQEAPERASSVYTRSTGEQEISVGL

[4] = test system: Human immunodeficiency virus 1; experiment: Antiviral activity against R5 tropic HIV1 Ba-L infected in human PBMC assessed as inhibition of […] antigen expression; type: functional, organism-based; settings: Human immunodeficiency virus 1, Ba-L
[5] = test system: Human immunodeficiency virus 1; experiment: Antiviral activity against multidrug-resistant R5 tropic HIV1 MM infected in human PBMC assessed as inhibition of […] antigen expression; type: functional, organism-based; settings: Human immunodeficiency virus 1, MM
[6] = Solubility of the compound; type: physicochemical
In short: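 Kinetic aqueous solubility, determined at pH 6.8 and reported in […].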

[7] = Cmax in rat at 10 mg/kg, po; type: ADME, organism-based; parameters: dose 10 mg/kg, route oral; settings: in vivo
[8] = Half life in rat at 10 mg/kg, po; type: ADME, organism-based; parameters: dose 10 mg/kg, route oral; settings: in vivo
In short: (§2)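 Single-dose oral and intravenous administration in rats. Plasma PK parameters were derived from these dosings: clearance and Vss after iv dosing, and Cmax and AUC after oral dosing.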

[9] = (§3) AUC in rat at 10 mg/kg, po; type: ADME, organism-based, Plasma; parameters: dose 10 mg/kg, route oral; settings: plasma
Caco-2 = experiment: Permeability across human Caco2 cell membrane; type: ADME, cell-based
[10] = (§4) Oral bioavailability in rat at 10 mg/kg; type: ADME, organism-based; settings: in vivo; in short: as §2
Rattus norvegicus [11] = experiment: (§5) AUC in rat at 3 mg/kg, iv; type: ADME, organism-based, Plasma; parameters: dose 3 mg/kg, route intravenous; settings: in vivo; in short: as §2
[12] = as §5; type: ADME, organism-based, Plasma; parameters: dose 3 mg/kg, route intravenous; settings: plasma; in short: as §2
[13] = Half life in rat at 3 mg/kg, iv; type: ADME, organism-based; parameters: dose 3 mg/kg, route intravenous; settings: in vivo
[14] = Clearance in rat at 3 mg/kg, iv; type: ADME, organism-based; parameters: dose 3 mg/kg, route intravenous; settings: in vivo
Rattus norvegicus [15] = experiment: as §3; type: ADME, organism-based, Plasma; parameters: dose 10 mg/kg, route oral; settings: in vivo
Rattus norvegicus [16] = experiment: as §4; type: ADME, organism-based; settings: in vivo; in short: as §2
[17] = Aqueous solubility of the compound at pH 6.8; type: physicochemical; settings: buffer
In short: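 Kinetic aqueous solubility at pH 6.8, reported in μg/mL.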

Sequence of Cytochrome P450 2D6 (P10635 whole entry): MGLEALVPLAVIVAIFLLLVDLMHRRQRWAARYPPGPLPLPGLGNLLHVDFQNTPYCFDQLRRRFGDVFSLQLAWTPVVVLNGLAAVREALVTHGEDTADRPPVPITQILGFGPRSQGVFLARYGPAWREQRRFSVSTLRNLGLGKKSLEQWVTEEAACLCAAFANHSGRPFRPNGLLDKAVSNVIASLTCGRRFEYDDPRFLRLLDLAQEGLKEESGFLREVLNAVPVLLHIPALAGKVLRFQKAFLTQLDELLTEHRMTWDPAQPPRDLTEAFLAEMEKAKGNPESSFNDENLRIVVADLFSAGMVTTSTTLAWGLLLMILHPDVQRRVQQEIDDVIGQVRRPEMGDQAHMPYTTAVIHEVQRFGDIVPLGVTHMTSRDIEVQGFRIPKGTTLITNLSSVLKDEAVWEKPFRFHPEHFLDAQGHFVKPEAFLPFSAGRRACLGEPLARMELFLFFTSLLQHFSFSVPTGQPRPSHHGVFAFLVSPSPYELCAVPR
Sequence of Cytochrome P450 2C9 (P11712 whole entry, canonical isoform): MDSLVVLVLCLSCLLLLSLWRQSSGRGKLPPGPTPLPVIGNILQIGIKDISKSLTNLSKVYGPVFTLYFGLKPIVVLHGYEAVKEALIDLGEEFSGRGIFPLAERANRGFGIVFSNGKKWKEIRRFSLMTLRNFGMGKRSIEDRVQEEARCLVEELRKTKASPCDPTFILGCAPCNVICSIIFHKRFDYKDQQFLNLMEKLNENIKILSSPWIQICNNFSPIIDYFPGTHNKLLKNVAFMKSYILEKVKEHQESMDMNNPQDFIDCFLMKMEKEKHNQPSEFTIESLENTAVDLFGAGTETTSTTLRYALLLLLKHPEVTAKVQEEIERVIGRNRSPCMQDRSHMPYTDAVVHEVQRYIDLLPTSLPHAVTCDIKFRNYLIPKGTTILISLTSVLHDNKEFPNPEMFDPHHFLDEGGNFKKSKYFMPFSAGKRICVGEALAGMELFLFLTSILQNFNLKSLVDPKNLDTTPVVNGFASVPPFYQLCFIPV

Row | Compound | IC50 (Cytochrome P450 2C9) | IC50 (Cytochrome P450 2D6) | IC50 (Cytochrome P450 3A4 [1]) | solubility [6] | Cmax [7] | half-life [8] | AUC [9] | bioavailability [10] | also measured
1 | CCCCN1C(=O)[C@@H]([C@H](O)C2CCCCC2)NC(=O)C12CCN(Cc1ccc(Oc3ccccc3)cc1)CC2.Cl | 3.7 µM | 9.8 µM | > 30 µM |  |  |  |  |  | inhibition (INH) (Cytochrome P450 3A4 [2]): Not Active
2 | CCCCN1C(=O)[C@@H]([C@H](O)C(C)C)NC(=O)C12CCN(Cc1ccc(Oc3ccccc3)cc1)CC2 | > 30 µM | > 30 µM | > 30 µM |  |  |  |  |  | IC50 [3]: 0.084 µM
3 | COC[C@@H](c1ccc(C(F)(F)F)cc1)N1CCN(C2(C)CCN(C(=O)c3c(C)ncnc3C)CC2)C[C@@H]1C [VICRIVIROC] |  |  |  |  |  |  |  |  | IC50 [4]: 0.004 µM; IC50 [5]: 0.003 µM
4 | CCCCN1C(=O)[C@@H]([C@@H](O)C2CCCCC2)NC(=O)C12CCN(Cc1ccc(Oc3ccc(C(=O)O)cc3)cc1)CC2.Cl | 18 µM | > 30 µM | > 30 µM | 81 µM | 70 ng/mL | 35.2 min | 67.5 ng·h/mL |  | 
5 | Cc1ccc(-c2ccc3c(c2)C=C(C(=O)Nc2ccc(C[N+](C)(C)C4CCOCC4)cc2)CCC3)cc1 |  |  |  |  |  |  |  |  | IC50 [4]: 0.028 µM; IC50 [5]: 0.014 µM
6 | CCCCN1C(=O)[C@H]([C@H](O)C2CCCCC2)NC(=O)C12CCN(Cc1ccc(Oc3ccc(C(=O)O)cc3)cc1)CC2 | > 30 µM | > 30 µM | > 30 µM | 85 µM (≈ 49.1 µg/mL) | 280 ng/mL | 14.4 min | 126 ng·h/mL |  | permeability (Caco-2): 1.6 ×10⁻⁶ cm/s
7 | CCCCN1C(=O)C(CC(C)C)NC(=O)C12CCN(Cc1ccc(Oc3ccccc3)cc1)CC2.Cl (racemic) | 5.9 µM | 4.6 µM | 19.7 µM |  |  | 75.7 min |  | 1.3% | AUC (Rattus norvegicus [11]): 372 ng·h/mL
8 | Cc1c(O)cccc1C(=O)N[C@@H](CSc1ccccc1)[C@H](O)CN1C[C@H]2CCCC[C@H]2C[C@H]1C(=O)NC(C)(C)C |  |  |  |  |  |  |  |  | IC50 [5]: > 1 µM
9 | CCCCN1C(=O)[C@H]([C@@H](O)C2CCCCC2)NC(=O)C12CCN(Cc1ccc(Oc3ccc(C(=O)O)cc3)cc1)CC2.Cl | > 30 µM | > 30 µM | > 30 µM | 80 µM | 260 ng/mL | 19.2 min | 213 ng·h/mL | 6.5% | permeability (Caco-2): 2.1 ×10⁻⁶ cm/s; AUC [12]: 988 ng·h/mL; half-life [13]: 16.2 min; clearance [14]: 50.9 mL/min/kg
10 | CCCCN1C(=O)[C@H](CC2CCCCC2)NC(=O)C12CCN(Cc1ccc(Oc3ccc(C(=O)O)cc3)cc1)CC2.Cl | 8.8 µM | > 30 µM | 24.9 µM |  | 2400 ng/mL | 48.4 min |  |  | AUC (Rattus norvegicus [15]): 10532 ng·h/mL; F (Rattus norvegicus [16]): 34%; AUC (Rattus norvegicus [11]): 3091 ng·h/mL; half-life [13]: 11.1 min; clearance [14]: 16 mL/min/kg
11 | CCCCN1C(=O)[C@@H]([C@H](O)C2CCCCC2)NC(=O)C12CCN(Cc1ccc(Oc3ccc(C(=O)O)cc3)cc1)CC2.Cl [APLAVIROC HYDROCHLORIDE] | > 30 µM | > 30 µM | > 30 µM | 70 µM | 2360 ng/mL | 120 min | 3420 ng·h/mL | 23% | permeability (Caco-2): 3.8 ×10⁻⁶ cm/s; AUC [12]: 4400 ng·h/mL; half-life [13]: 21.8 min; clearance [14]: 11.3 mL/min/kg
12 | CCCCN1C(=O)C(CC2CCCCC2)NC(=O)C12CCN(Cc1ccc(Oc3ccccc3)cc1)CC2.Cl (racemic) | 5.5 µM | 7.8 µM |  |  |  | 103 min |  | 1.9% | AUC (Rattus norvegicus [11]): 400 ng·h/mL; solubility [17]: < 0.2 µg/mL
